From ChEMBL document CHEMBL1128362, “Structure-activity relationships of 9-alkyladenine and ribose-modified adenosine derivatives at rat A3 adenosine receptors” (J Med Chem, 1995)
Where “and” joins values, the source holds several entries; their conditions need not be identical. Equal entries are not always repeated. One block for each molecule: values may come before it. Calls of active or inactive are those of the source. No cut-off for these calls is given here.

What was measured:
[1] = target: Adenosine receptors; A1 & A3 (Rattus norvegicus) (UniProt P25099+P28647); assay: Ratio of the binding affinities against rat brain A1 and A3 receptors, KiA1/KiA3.
[2] = target: Adenosine receptor A2a and A3 (Rattus norvegicus) (UniProt P30543+P28647); assay: Ratio of the binding affinities against rat brain A2a and A3 receptors, KiA2a/KiA3.
[3] = target: T1, Adenosine receptor A3 (Rattus norvegicus) (UniProt P28647); assay: Ability to inhibit the adenylyl cyclase in CHO cells stably transfected with rat Adenosine A3 receptor at the concentration of 40(uM); format: cell-based
T1 sequence (whole entry): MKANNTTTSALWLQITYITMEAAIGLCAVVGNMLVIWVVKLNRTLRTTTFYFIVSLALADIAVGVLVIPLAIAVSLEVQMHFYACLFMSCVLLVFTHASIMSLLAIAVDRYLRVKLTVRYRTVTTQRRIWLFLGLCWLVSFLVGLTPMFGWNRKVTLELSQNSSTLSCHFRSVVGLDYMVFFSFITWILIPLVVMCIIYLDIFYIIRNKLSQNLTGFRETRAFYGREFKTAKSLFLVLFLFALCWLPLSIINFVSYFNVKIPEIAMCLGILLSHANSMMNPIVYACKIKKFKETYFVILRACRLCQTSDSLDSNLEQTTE
In short: (§1)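 Adenylyl cyclase activity measured in membranes of CHO cells stably transfected with rat brain A3 receptor, following an earlier published method. […] Untransfected CHO cell membranes served as the control.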

[4] = target: T1, Adenosine receptor A3 (Rattus norvegicus); assay: Ratio of the concentration (40 uM) effecting adenylyl cyclase and binding affinity against rat brain A3 receptors.
In short: (§2)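 This ratio is the adenylyl cyclase test concentration (20, 40 or 100 µM) divided by the A3 Ki. The Ki came from [125I]AB-MECA displacement in membranes of CHO cells expressing rat A3 receptor.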

[5] = target: T1, Adenosine receptor A3 (Rattus norvegicus); assay: Ratio of the concentration (100 uM) effecting adenylyl cyclase and binding affinity against rat brain A3 receptors.; in short: as §2
Adenosine receptor A3 = target: T2, Adenosine receptor A3 (Rattus norvegicus, UniProt P28647); assay: Binding affinity against adenosine A3 receptor (rat) stably expressed in CHO cell membranes.
T2 sequence (P28647 whole entry): T1 sequence (whole entry)
In short: (§3)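 Rat brain A3 receptor was stably expressed in CHO cell membranes and labelled with [125I]AB-MECA at 0.3 nM final, in 50 mM Tris/10 mM MgCl2/1 mM EDTA, pH 8.26. Inhibitors were in DMSO, at no more than 2% final. Incubation was 1 h at 37 °C in duplicate, ended by filtration. Nonspecific binding was defined by 200 µM NECA.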

Adenosine receptor A1 = target: T3, Adenosine receptor A1 (Rattus norvegicus, UniProt P25099); assay: Binding affinity against adenosine A1 receptor from rat brain.
T3 sequence (P25099 whole entry): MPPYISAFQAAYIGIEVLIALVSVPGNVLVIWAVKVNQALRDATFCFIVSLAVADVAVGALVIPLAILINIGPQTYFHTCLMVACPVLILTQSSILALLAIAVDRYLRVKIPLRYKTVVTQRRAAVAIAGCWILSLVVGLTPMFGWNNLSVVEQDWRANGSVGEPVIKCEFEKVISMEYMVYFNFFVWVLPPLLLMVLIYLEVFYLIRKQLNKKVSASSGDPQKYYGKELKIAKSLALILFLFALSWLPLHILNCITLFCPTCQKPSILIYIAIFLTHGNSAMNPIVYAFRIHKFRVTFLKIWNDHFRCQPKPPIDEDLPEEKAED

[6] = target: T1, Adenosine receptor A3 (Rattus norvegicus); assay: Ability to inhibit the adenylyl cyclase in CHO cells stably transfected with rat Adenosine A3 receptor at the concentration of 100 uM; format: cell-based; in short: as §1
[7] = target: T1, Adenosine receptor A3 (Rattus norvegicus); conditions: CHO
[8] = target: T1, Adenosine receptor A3 (Rattus norvegicus); conditions: CHO; remark: listed apart in the source
[9] = target: T1, Adenosine receptor A3 (Rattus norvegicus); assay: Ratio of the concentration (20 uM) effecting adenylyl cyclase and binding affinity against rat brain A3 receptors; in short: as §2
[10] = target: T1, Adenosine receptor A3 (Rattus norvegicus); assay: Ability to inhibit the adenylyl cyclase in CHO cells stably transfected with rat Adenosine A3 receptor at the concentration of 20(uM); format: cell-based; in short: as §1
[11] = target: T1, Adenosine receptor A3 (Rattus norvegicus); assay: Inhibition of Adenosine A3 receptor from rat brain; conditions: concentration not given here; in short: as §3
[12] = target: T4, Adenosine receptor A1 (Rattus norvegicus) (UniProt P25099); assay: Inhibition of Adenosine A1 receptor from rat brain.; conditions: concentration not given here
T4 sequence (whole entry): T3 sequence (P25099 whole entry)
In short: (§4)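 Rat A1 receptors came from cerebral cortical membranes with [3H]R-PIA, and rat A2a receptors came from striatal membranes with [3H]CGS 21680. Membranes were pretreated with adenosine deaminase (2 U/mL) for 30 min at 37 °C. Nonspecific binding was defined by 2-chloroadenosine at 10 µM (A1) and 200 µM (A2a).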

[13] = target: Adenosine receptor A2a (Rattus norvegicus) (UniProt P30543); assay: Binding affinity against Adenosine A2A receptor from rat brain; parameters: concentration or dose not given beside the values; conditions: concentration not given here; in short: as §4
Adenosine receptor A2a = Adenosine receptor A2a (Rattus norvegicus, UniProt P30543); assay: Binding affinity against adenosine A2A receptor from rat brain.
[14] = target: T1, Adenosine receptor A3 (Rattus norvegicus); assay: Agonist elicited inhibition of adenylyl cyclase via rat Adenosine A3 receptor in transfected CHO cells and effect on IB-MECA was determined from dose response curves at the concentration of 40(uM); format: functional, cell-based
In short: (§5)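 CHO cell membranes stably transfected with rat A3 receptor were used to test for antagonism. Adenylyl cyclase inhibition was elicited by the A3 agonist IB-MECA across a dose-response curve, and test agent at 40 or 100 µM was checked for reversal of the agonist-induced inhibition. The cyclase measurement followed a previously described method.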

[15] = target: T1, Adenosine receptor A3 (Rattus norvegicus); assay: Agonist elicited inhibition of adenylyl cyclase via rat Adenosine A3 receptor in transfected CHO cells and effect on IB-MECA was determined from dose response curves at the concentration of 100(uM); format: functional, cell-based; in short: as §5
[16] = target: T1, Adenosine receptor A3 (Rattus norvegicus); assay: Ratio of the concentration (40 uM) effecting adenylyl cyclase and binding affinity against rat brain Adenosine A3 receptor; in short: as §2
[17] = target: T1, Adenosine receptor A3 (Rattus norvegicus); assay: Ability to inhibit the adenylyl cyclase in CHO cells stably transfected with rat Adenosine A3 receptor at the dose of 40(uM); format: cell-based; in short: as §1
[18] = target: T1, Adenosine receptor A3 (Rattus norvegicus); conditions: CHO; remark: listed apart in the source

Sequence of Adenosine receptor A2a and A3 (Rattus norvegicus) (P30543 whole entry, looked up, one chain of several): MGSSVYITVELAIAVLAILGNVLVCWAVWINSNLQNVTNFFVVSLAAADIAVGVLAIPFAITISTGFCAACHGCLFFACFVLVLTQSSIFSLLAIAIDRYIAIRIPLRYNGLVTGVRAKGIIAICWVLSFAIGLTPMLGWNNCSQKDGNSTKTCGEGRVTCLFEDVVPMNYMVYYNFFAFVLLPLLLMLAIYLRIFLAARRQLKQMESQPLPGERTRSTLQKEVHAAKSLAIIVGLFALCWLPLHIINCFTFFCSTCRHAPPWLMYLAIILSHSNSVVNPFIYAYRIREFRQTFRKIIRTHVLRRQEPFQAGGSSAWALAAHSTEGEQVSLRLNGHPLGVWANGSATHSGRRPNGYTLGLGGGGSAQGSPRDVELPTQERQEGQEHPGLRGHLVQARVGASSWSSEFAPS
Sequence of Adenosine receptor A2a (P30543 whole entry): as the sequence (P30543 whole entry, looked up, one chain of several) above
Sequence of Adenosine receptor A2a (Rattus norvegicus) (P30543 whole entry): as the sequence (P30543 whole entry, looked up, one chain of several) above

Compound: CNC(=O)[C@@H]1C[C@@H](O)[C@H](n2cnc3c(NCc4cccc(I)c4)nc(Cl)nc32)O1
- inhibition [3]: 35.2%
- Ratio [1]: 31
- Ratio [2]: 140
- Ratio [4]: 1200
- Ratio [5]: 3000

Compound: Nc1nc(Cl)nc2c1ncn2[C@@H]1O[C@H](CO)[C@@H](O)[C@@H]1O
- inhibition [3]: 16.1%
- Ki (Adenosine receptor A3): 14 µM
- Ki (Adenosine receptor A1): 24.2 µM

Compound: CNC(=O)[C@H]1O[C@@H](n2cnc3c(NCc4cccc(I)c4)nc(Cl)nc32)[C@@H]2OC(=S)O[C@@H]21
- Ratio [1]: 15
- Ratio [2]: 71
- Ratio [5]: 8200

Compound: CNC(=O)[C@H]1O[C@@H](n2cnc3c(NCc4cccc(I)c4)ncnc32)[C@H](O)[C@@H]1O
- inhibition [6]: 44.4%
- Effect [7]: inactive
- Effect [8]: inactive

Compound: CNC(=O)[C@@H]1C[C@H](N=[N+]=[N-])[C@H](n2cnc3c(NCc4cccc(I)c4)nc(Cl)nc32)O1
- Ratio [9]: 3.3
- inhibition [6]: 27.8%
- Ratio [1]: 0.067
- inhibition [10]: 25.7% and 18%
- Ratio [2]: 4.7
- Ratio [5]: 17

Compound: CNC(=O)C1OC(n2cnc3c(NC(=O)c4cccc(I)c4)nc(Cl)nc32)C(OC(=O)c2ccccc2)C1OC(=O)c1ccccc1 (stereo not drawn)
- inhibition [11]: 55%
- inhibition [12]: 21%
- inhibition [13]: 7%

Compound: CCCCCC[C@@H]([C@@H](C)O)n1cnc2c(N)ncnc21
- inhibition [3]: 5.9%
- Effect [14]: 0
- inhibition [11]: 57%
- inhibition [13]: 60%

Compound: CCn1cnc2c(NC3CCCC3)ncnc21
- inhibition [11]: 30%
- Ratio [1]: < 1
- Ratio [2]: < 1

Compound: CC(O)[C@@H]1O[C@@H](n2cnc3c(N)ncnc32)[C@H](O)[C@@H]1O (stereo partly drawn)
- inhibition [3]: 0%
- Ki (Adenosine receptor A2a): 54.7 µM
- Ki (Adenosine receptor A3): 6 µM
- Ratio [1]: < 1
- Ratio [2]: < 1
- Ki (Adenosine receptor A1): 150 µM

Compound: Cn1cnc2c(NC3CCCC3)ncnc21
- Ki (Adenosine receptor A2a): 11 µM
- Ki (Adenosine receptor A3): 1330 µM
- Ratio [1]: 0.00041
- Ratio [2]: 0.0083

Compound: CNC(=O)[C@H]1C[C@@H](n2cnc3c(NCc4cccc(I)c4)ncnc32)[C@H](O)[C@@H]1O
- Ki (Adenosine receptor A3): 19.5 µM
- Ratio [1]: 1.8
- Ratio [2]: > 1
- inhibition [13]: 28.5%
- Ki (Adenosine receptor A1): 35.9 µM

Compound: CNC(=O)[C@@H]1CC[C@H](n2cnc3c(NCc4ccccc4)nc(Cl)nc32)O1
- inhibition [3]: 7.5% and 10.8%
- Effect [14]: 0
- Ratio [1]: 0.37
- Ratio [2]: 7.1
- Ratio [4]: 1.3

Compound: CNC(=O)[C@@H]1C[C@@H](OC(C)=O)[C@H](n2cnc3c(NCc4cccc(I)c4)nc(Cl)nc32)O1
- Ratio [9]: 320
- Ratio [1]: 12
- inhibition [10]: 12.7%
- Ratio [2]: 250

Compound: CS[C@H]1OC(n2cnc3c(N)ncnc32)[C@H](O)[C@@H]1O (stereo partly drawn)
- Ratio [16]: 28
- inhibition [17]: 19.7%

Compound: CNC(=O)[C@@H]1C[C@@H](OS(C)(=O)=O)[C@H](n2cnc3c(NCc4cccc(I)c4)nc(Cl)nc32)O1
- Ratio [1]: 0.18
- Ratio [2]: 5.8

Compound: CC(C)[Si]1(C(C)C)OC[C@H]2O[C@@H](n3cnc4c(NCc5cccc(I)c5)nc(Cl)nc43)[C@H](O)[C@@H]2O[Si](C(C)C)(C(C)C)O1
- inhibition [6]: 8.7%
- Ratio [1]: 5.1
- Ratio [2]: > 7
- inhibition [13]: 18%
- Ratio [5]: 7.6

Next, values leading:

- Ratio [1]: 0.027
- Ratio [2]: 0.068
Compound: COc1nc(NCc2cccc(I)c2)c2ncn(C)c2n1

- Ratio [1]: 0.12
- Ratio [2]: 0.046
Compound: Cn1cnc2c(NCc3cccc(I)c3)ncnc21

- Ratio [1]: 0.55
- Ratio [2]: 0.76
Compound: OC[C@@H](O)Cn1cnc2c(NCc3cccc(I)c3)ncnc21

- Ratio [1]: 0.0088
- Ratio [2]: 0.053
Compound: Cn1cnc2c(NCc3cccc(I)c3)nc(Cl)nc21

- Ratio [1]: 0.67
- Ratio [2]: 3.7
Compound: CNc1nc(NCc2cccc(I)c2)c2ncn(C)c2n1

- Ki (Adenosine receptor A2a): 98 µM
- Ki (Adenosine receptor A3): 17.8 µM
- inhibition [6]: 11.2%
- Ratio [1]: 0.08
- Ratio [2]: 5.5
- Ki (Adenosine receptor A1): 1.42 µM
- Ratio [5]: 5.6
Compound: CNC(=O)[C@@H]1C[C@@H](F)[C@H](n2cnc3c(NCc4cccc(I)c4)nc(Cl)nc32)O1

- Ratio [1]: 0.099
- Ratio [2]: 0.66
Compound: CN(C)c1nc(NCc2cccc(I)c2)c2ncn(C)c2n1

- Ratio [1]: 0.032
- Ratio [2]: 0.1
Compound: N#CCCCn1cnc2c(NCc3cccc(I)c3)ncnc21

- Effect [15]: 0
- inhibition [6]: 19.5%
- Ratio [1]: 6.3
- Ratio [2]: 5.5
- Ratio [5]: 330
Compound: CSc1nc(NCc2cccc(I)c2)c2ncn(C)c2n1

- Ratio [1]: 0.05
- Ratio [2]: 0.18
Compound: Cn1cnc2c(NCc3cccc(I)c3)nc(NN)nc21

- Ratio [1]: 0.14
- Ratio [2]: 0.08
Compound: Cn1cnc2c(NCc3cccc(I)c3)nc(N)nc21

- inhibition [13]: 2%
Compound: CNC(=O)[C@@H]1C[C@H](N)[C@H](n2cnc3c(NCc4cccc(I)c4)nc(Cl)nc32)O1

- Ratio [1]: 0.37
- Ratio [2]: 0.24
Compound: OCCn1cnc2c(NCc3cccc(I)c3)ncnc21

- inhibition [12]: 17%
- inhibition [13]: 9%
Compound: O=C(O)Cn1cnc2c(NCc3cccc(I)c3)ncnc21

- inhibition [3]: 5.5% and 7.3%
- Ki (Adenosine receptor A2a): 78.9 µM
- Ki (Adenosine receptor A3): 8.59 µM
- Effect [18]: 0
- Ratio [1]: 0.16
- Ratio [2]: 9.2
- Ratio [4]: 4.6
- Ki (Adenosine receptor A1): 1.34 µM
Compound: CSc1nc(NCc2cccc(I)c2)c2ncn(C[C@H](O)CO)c2n1

- Ratio [1]: 0.0051
- Ratio [2]: 0.07
Compound: Cn1cnc2c(NCc3cccc(I)c3)nc(Sc3ccncc3)nc21
